Data reported in ChEMBL document CHEMBL4680165, “β-Lactams with antiproliferative and antiapoptotic activity in breast and chemoresistant colon cancer cells” (Eur J Med Chem, 2020).
Active and inactive are the calls of the source. No cut-off for these calls is given here.

Experiments:
[1] = organism: Bos taurus; test: Inhibition of bovine brain tubulin polymerization at 10 uM measured at 30 sec interval for 30 mins in presence of GTP by turbidimetry-based spectrophotometric method
[2] = system: HT-29; test: Antiproliferative activity against human HT-29 cells assessed as reduction in cell viability after 72 hrs by alamar blue assay; format: functional, cell-based; conditions: HT-29, 72 h
Outline: (§1)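 Cells seeded at 5 x 10^3/well (MCF-7) or 1 x 10^4/well (HT-29, HEK-293T) and treated after 24 h with serial dilutions (0.001-100 µM) in 1% v/v ethanol vehicle. Alamar Blue 10% v/v added at 72 h, then 3-5 h at 37 °C in the dark; fluorescence ex 530/em 590 nm. Viability relative to vehicle; IC50 from dose-response curves; mean of three experiments in triplicate.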

[3] = system: MCF7; test: Cell cycle arrest in human MCF7 cells assessed as accumulation at G2/M phase at 1 uM measured after 48 hrs by PI staining based flow cytometry analysis (reference value: 24 %); format: functional
Outline: (§2)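 Cells (1 × 10^5/well) were treated at 1 µM for 24, 48 and 72 h; vehicle was 0.1% v/v ethanol. Cells were trypsinised, fixed in ice-cold 70% ethanol overnight at −20 °C, then stained with PI (50 µg/mL) plus DNase-free RNase A (50 µg/mL) at 37 °C for 30 min. DNA content of 10,000 cells per group was read by flow cytometry at 488 nm.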

[4] = system: MCF7; test: Cell cycle arrest in human MCF7 cells assessed as accumulation at G2/M phase at 1 uM by PI staining based flow cytometry analysis; format: functional; conditions: TDE = time-dependent effect; outline: as §2
[5] = system: HT-29; test: Induction of apoptosis in human HT29 cells assessed as necrotic cells at 1 uM after 24 hrs by Annexin V-FITC and propidium iodide staining based flow cytometry (reference value: 3 %); format: functional
Outline: (§3)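 HT-29 cells were treated at 1 µM for 24, 48 and 72 h against an untreated control. Cells were stained with Annexin V in binding buffer (HEPES pH 7.4, NaCl, CaCl2) for 30 min on ice in the dark, washed, resuspended in PI-containing buffer and read at once by flow cytometry. Quadrants: early apoptotic, late apoptotic, necrotic (Annexin V−/PI+).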

[6] = system: HT-29; test: Antiangiogenic activity in human HT29 cells assessed as reduction in IL-1alpha secretion at 5 uM after 24 hrs by ELISA; format: functional, cell-based
Outline: (§4)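 HT-29 cells at 5 x 10^4 per well, cultured 24 h and then exposed to 5 µM compound. Conditioned medium collected on ice and stored at -80 °C. Cytokines and angiogenic, vascular-injury and chemokine factors measured by multiplex panels with overnight supernatant incubation (Angiogenesis Panel 1 and Vascular Injury Panel 2 same day). Medium undiluted except 1:4 for Vascular Injury Panel 2. Secretion normalised to lysate protein by BCA.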

[7] = biological target: T1, UDP-glucuronosyltransferases (UGTs) (Homo sapiens, UniProt O60656+O75310+O75795+P06133+P0DTE4+P0DTE5+P16662+P19224+P22309+P22310+P35503+P35504+P36537+P54855+Q6UWM9+Q9BY64+Q9HAW7+Q9HAW8+Q9HAW9); test: Metabolic stability in human liver microsomes assessed as UGT-mediated N-glucuronidation by measuring intrinsic clearance at 3 uM measured up to 45 mins by LC-MS/MS analysis; format: ADME; conditions: liver microsomes, read-out: CLH
Outline: (§5)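 Pooled human liver microsomes (0.5 mg/mL protein final) with alamethicin (25 µg/mg) in 0.1 M phosphate pH 7.4, compound 3 µM final (0.25% DMSO), preincubated 37 °C. Reaction started with UDPGA (1 mM final). Sampled at 0, 5, 15, 30, 45 min into methanol, analysed by LC-MS/MS. Minus-UDPGA control run 45 min. Single incubations; t½ and CLint taken from the elimination rate constant.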

[8] = system: HT-29; test: Induction of apoptosis in human HT29 cells assessed as necrotic cells at 1 uM after 48 hrs by Annexin V-FITC and propidium iodide staining based flow cytometry (reference value: 3 %); format: functional; outline: as §3
[9] = Selectivity index, ratio of IC50 for human MCF7 cells to IC50 for human HT-29 cells assessed as reduction in cell viability after 72 hrs by alamar blue assay; format: functional
[10] = system: HT-29; test: Cell cycle arrest in human HT-29 cells assessed as accumulation at G2/M phase at 1 uM measured after 72 hrs by PI staining based flow cytometry analysis (reference value: 11 %); format: functional; outline: as §2
[11] = system: MCF7; test: Antiproliferative activity against human MCF7 cells assessed as reduction in cell viability after 72 hrs by alamar blue assay; format: functional, cell-based; conditions: MCF7, 72 h; outline: as §1
[12] = biological target: T2, Tubulin (Homo sapiens) (UniProt P68371+Q9H4B7+P0DPH7+P68366+Q13509+Q71U36+P04350+Q3ZCM7+P07437+P68363+Q9BQE3+Q6PEY2+Q13885+Q9BVA1+Q9BUF5); test: Induction of microtubule depolymerization in human MCF7 cells at 10 to 100 nM after 16 hrs by immunofluorescence staining based confocal microscopic analysis; format: cell-based; conditions: dose 10-100 nM
Outline: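 MCF-7 cells seeded 1 × 10^5 cells/mL on chamber slides, exposed 16 h to vehicle [1% ethanol (v/v)] or test agent (0.01, 0.05, 0.1 µM). Fixed in 4% paraformaldehyde, permeabilised in 0.5% Triton X-100, blocked in 5% BSA, then stained with anti-α-tubulin-FITC (DM1A) 2 h rt, Alexa Fluor 488 1 h, DAPI mount. Confocal imaging; three independent experiments.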

[13] = system: HT-29; test: Induction of apoptosis in human HT29 cells assessed as cell apoptosis at 1 uM after 48 hrs by Annexin V-FITC and propidium iodide staining based flow cytometry; format: functional; outline: as §3
[14] = system: HT-29; test: Induction of apoptosis in human HT29 cells assessed as necrotic cells at 1 uM after 72 hrs by Annexin V-FITC and propidium iodide staining based flow cytometry (reference value: 3 %); format: functional; outline: as §3
[15] = system: HT-29; test: Induction of apoptosis in human HT29 cells assessed as cell apoptosis at 1 uM after 72 hrs by Annexin V-FITC and propidium iodide staining based flow cytometry; format: functional; outline: as §3
[16] = system: MCF7; test: Cell cycle arrest in human MCF7 cells assessed as accumulation at G2/M phase at 1 uM measured after 72 hrs by PI staining based flow cytometry analysis (reference value: 24 %); format: functional; outline: as §2
[17] = system: HT-29; test: Antiangiogenic activity in human HT29 cells assessed as reduction in VEGF secretion at 5 uM after 24 hrs by ELISA; format: functional, cell-based; outline: as §4
[18] = biological target: T2, Tubulin (Homo sapiens); test: Induction of microtubule depolymerization in human MCF7 cells assessed as induction of cell detachment and loss of radical distribution at 100 nM for 5 hrs by immunofluorescence staining based confocal microscopic analysis
Outline: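 MCF-7 cells were seeded at 1 × 10^5 cells/mL on chamber slides and treated at 0.01, 0.05 and 0.1 µM. Controls were vehicle (1% v/v ethanol), CA-4 (0.01 µM) and paclitaxel (1 µM). Cells were fixed and stained with anti-α-tubulin-FITC (DM1A) and Alexa Fluor 488, then counterstained with DAPI. Imaging was by confocal microscopy over three separate experiments.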

[19] = biological target: T1, UDP-glucuronosyltransferases (UGTs); test: Metabolic stability in human liver microsomes assessed as UGT-mediated N-glucuronidation by measuring half life at 3 uM measured up to 45 mins by LC-MS/MS analysis; format: ADME; conditions: liver microsomes; outline: as §5

COc1ccc([C@H]2[C@H](O)C(=O)N2c2cc(OC)c(OC)c(OC)c2)cc1F
inhibition [1]: Active | IC50 [2]: 3 nM | Activity [3]: 75% | Activity [4]: Tde | Activity [5]: 8% | Activity [6]: inactive | microsomal CLint at 3 µM [7]: 14.2 µL/min/mg | Activity [8]: 11% | Ratio IC50 [9]: 7.33 | Activity [10]: 64% | IC50 [11]: 22 nM | Activity [12]: Active | Activity [13]: 25% | Activity [14]: 22% | Activity [15]: 2% | Activity [16]: 60% | Activity [17]: inactive | Activity [18]: Active | half-life at 3 µM [19]: 1.63 h
